From ChEMBL document CHEMBL2346661, “Improved guanide compounds which bind the CXCR4 co-receptor and inhibit HIV-1 infection” (Bioorg Med Chem Lett, 2013)
Activity calls are given as the source filed them. No cut-off for these calls is given here.

What was measured:
MDA-MB-231 = assay: Cytotoxicity against human MDA-MB-231 cells expressing CXCR4 after 48 to 72 hrs by MTS assay; type: cell-based
In short: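 MDA-MB-231 breast cancer cells (CXCR4-expressing) exposed to compound for 48 to 72 h; viability by MTS dye reduction (CellTiter 96 Aqueous non-radioactive proliferation assay), run per manufacturer's protocol.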

[1] = target: T1, C-X-C chemokine receptor type 4 (Homo sapiens, UniProt P61073); assay: Inhibition of anti-CXCR4 mAb-44716 binding to CXCR4 in human H9 cells at 1 uM incubated for 20 mins prior to mAbs-44716 addition measured after 1 hr by flow cytometric analysis; type: cell-based
In short: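 H9 cells held 20 min at 4°C with […] compound in PBS/BSA/azide. Anti-CXCR4 mAb 44716 or an isotype control (anti-ricin RAC18) then added to 1 μg/ml for 1 h at 4°C. Washed, stained with Alexa 488 anti-mouse IgG for 1 h at 4°C, then fixed in 2% paraformaldehyde. Flow cytometry on 10,000 events; % inhibition from median fluorescence intensity.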

[2] = target: T1, C-X-C chemokine receptor type 4; assay: Inhibition of T-140 binding to CXCR4 (unknown origin) expressed in dog Cf2Th cells incubated for 30 mins prior to T-140 addition measured after 30 mins by fluorescence assay; type: cell-based
[3] = system: Human immunodeficiency virus 1; assay: Antiviral activity against X4 tropic HIV1 isolate 92-HT-599 infected in human TZM-bl cells assessed as neutralization of viral infectivity at 50 to 100 nM incubated 1 hr prior to viral infection measured after 72 hrs by luciferase reporter gene assay; type: functional, organism-based
[4] = system: Human immunodeficiency virus 1; assay: Antiviral activity against X4 tropic HIV1 BZ-167 infected in human TZM-bl cells assessed as neutralization of viral infectivity at 50 to 100 nM incubated 1 hr prior to viral infection measured after 72 hrs by luciferase reporter gene assay; type: functional, organism-based
[5] = Cytotoxicity against human TZM-bl cells up to 4 uM after 72 hrs by MTS assay; type: cell-based
In short: (§1)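 Cultures of TZM-bl, H9, or PHA blasts exposed to compound at concentrations up to 4 μM; MTS dye reduction measured at 72 h.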

[6] = target: T-cell surface glycoprotein CD4 (Homo sapiens) (UniProt P01730); assay: Inhibition of anti-CD4 mAb sim-2 binding to CD4 in PHA-induced human T cells at 0.1 to 10 uM incubated for 20 mins prior to mAb sim-2 addition measured after 1 hr by flow cytometric analysis; type: cell-based
In short: (§2)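 H9 cells or primary PHA-induced T-cell blasts pre-incubated 20 min at 4°C with a range of compound concentrations in PBS/1% BSA/0.01% sodium azide. mAb 12G5 (anti-CXCR4) or Sim.2 (anti-CD4) then added to 1 μg/ml for 1 h at 4°C. Detection with Alexa Fluor 488 goat anti-mouse IgG at 2 μg/ml for 1 h, then 2% paraformaldehyde fixation. Flow cytometry on 10,000 events; % inhibition from median fluorescence intensity against no-drug and no-Ab controls.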

[7] = target: T1, C-X-C chemokine receptor type 4; assay: Inhibition of anti-CXCR4 mAb-44717 binding to CXCR4 in human H9 cells at 3 uM incubated for 20 mins prior to mAb-44717 addition measured after 1 hr by flow cytometric analysis; type: cell-based
In short: (§3)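 H9 cells pre-incubated at 4°C with […] compound in PBS/BSA/azide, then stained with anti-CXCR4 mAb 12G5, 44708, 44716 or 44717 at 1 μg/ml for 1 h. Detection with Alexa 488 anti-mouse IgG, then 2% paraformaldehyde fixation. Flow cytometry on 10,000 events; % inhibition from median fluorescence intensity.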

[8] = target: T1, C-X-C chemokine receptor type 4; assay: Inhibition of anti-CXCR4 mAb-44708 binding to CXCR4 in human H9 cells at 3 uM incubated for 20 mins prior to mAb-44708 addition measured after 1 hr by flow cytometric analysis; type: cell-based; in short: as §3
H9 = assay: Cytotoxicity against human H9 cells up to 4 uM after 72 hrs by MTS assay; type: cell-based; settings: h9, 72 h; in short: as §1
[9] = target: T1, C-X-C chemokine receptor type 4; assay: Inhibition of anti-CXCR4 mAb-12G5 binding to CXCR4 in human H9 cells at 0.1 to 10 uM incubated for 20 mins prior to mAbs-12G5 addition measured after 1 hr by flow cytometric analysis; type: cell-based; in short: as §2
[10] = target: T-cell surface glycoprotein CD4 (Homo sapiens) (UniProt P01730); assay: Inhibition of anti-CD4 mAb sim-2 binding to CD4 in human H9 cells at 0.1 to 10 uM incubated for 20 mins prior to mAb sim-2 addition measured after 1 hr by flow cytometric analysis; type: cell-based; in short: as §2
[11] = system: Human immunodeficiency virus 1; assay: Antiviral activity against X4 tropic HIV1 isolate 92-UG-029 infected in human TZM-bl cells assessed as neutralization of viral infectivity at 50 to 100 nM incubated 1 hr prior to viral infection measured after 72 hrs by luciferase reporter gene assay; type: functional, organism-based
[12] = Cytotoxicity against PHA-induced human T cells up to 4 uM after 72 hrs by MTS assay; type: cell-based; settings: t-cell; in short: as §1
[13] = system: Human immunodeficiency virus 1; assay: Antiviral activity against R5 tropic HIV1 infected in human TZM-bl cells; type: functional, organism-based
[14] = target: T1, C-X-C chemokine receptor type 4; assay: Inhibition of anti-CXCR4 mAb-44716 binding to CXCR4 in human H9 cells at 3 uM incubated for 20 mins prior to mAbs-44716 addition measured after 1 hr by flow cytometric analysis; type: cell-based; in short: as §3
[15] = system: Human immunodeficiency virus 1; assay: Antiviral activity against X4 tropic HIV1 NL4-3 infected in human TZM-bl cells assessed as neutralization of viral infectivity at 50 to 100 nM incubated 1 hr prior to viral infection measured after 72 hrs by luciferase reporter gene assay; type: functional, organism-based
[16] = target: T1, C-X-C chemokine receptor type 4; assay: Inhibition of anti-CXCR4 mAb-12G5 binding to CXCR4 in PHA-induced human T cells at 0.1 to 10 uM incubated for 20 mins prior to mAbs-12G5 addition measured after 1 hr by flow cytometric analysis; type: cell-based; settings: T-cell; in short: as §2
[17] = target: T1, C-X-C chemokine receptor type 4; assay: Inhibition of anti-CXCR4 mAb-12G5 binding to CXCR4 in human H9 cells at 3 uM incubated for 20 mins prior to mAbs-12G5 addition measured after 1 hr by flow cytometric analysis; type: cell-based; in short: as §3

T1 sequence (P61073 whole entry): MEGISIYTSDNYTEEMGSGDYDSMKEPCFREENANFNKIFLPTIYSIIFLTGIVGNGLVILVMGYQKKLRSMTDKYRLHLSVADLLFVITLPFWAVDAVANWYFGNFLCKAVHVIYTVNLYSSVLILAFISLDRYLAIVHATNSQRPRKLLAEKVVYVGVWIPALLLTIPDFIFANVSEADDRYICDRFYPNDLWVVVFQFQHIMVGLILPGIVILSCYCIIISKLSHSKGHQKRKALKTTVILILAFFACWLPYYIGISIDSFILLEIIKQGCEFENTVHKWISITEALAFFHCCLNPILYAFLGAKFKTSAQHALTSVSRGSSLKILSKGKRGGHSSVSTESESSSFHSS

**Q.** What does the source list for N=C(NCCCNCCCCNCCCNC(=N)Nc1cccc2ccccc12)Nc1cccc2ccccc12?
**A.** CC50 (MDA-MB-231): 300 µM; inhibition [1]: Active; IC50 [2]: 0.18 µM

**Q.** With N=C(Nc1ccccc1)N(CCCCN=C(N)Nc1ccccc1)CCCN=C(N)Nc1ccccc1 as the molecule, how does the CC50 (MDA-MB-231) read?
**A.** Its CC50 is 510 µM.

**Q.** What about the IC50 [2] of the same molecule?
**A.** Its IC50 is 0.28 µM.

**Q.** With N=C(NCCCCNCCCNC(=N)Nc1ccccc1)Nc1ccccc1 as the molecule, how does the CC50 (MDA-MB-231) read?
**A.** Its CC50 is greater than 1000 µM.

**Q.** And the IC50 [2]?
**A.** Its IC50 is 0.26 µM.

**Q.** Which IC50 [2] does the source give for NC(=NCCCCN(CCCN=C(N)Nc1cccc2ccccc12)C(N)=Nc1cccc2ccccc12)Nc1cccc2ccccc12 here?
**A.** Its IC50 is 0.11 µM.

**Q.** With N=C(NCCCCN(CCCNC(=N)Nc1ccc2ccccc2c1)C(=N)Nc1ccc2ccccc2c1)Nc1ccc2ccccc2c1 as the molecule, how does the IC50 [2] read?
**A.** Its IC50 is 0.19 µM.

**Q.** What does the source list for N=C(NCCCNCCCCN(CCCNC(=N)Nc1cccc2ccccc12)C(=N)Nc1cccc2ccccc12)Nc1cccc2ccccc12?
**A.** Activity [3]: Active; Activity [4]: Active; Activity [5]: Non-toxic; CC50 (MDA-MB-231): 18 µM; inhibition [6]: inactive; inhibition [7]: Active; inhibition [8]: Active; Activity (H9): Non-toxic; inhibition [9]: Active; inhibition [10]: inactive; Activity [11]: Active; inhibition [1]: Active; Activity [12]: Non-toxic; Activity [13]: inactive; inhibition [14]: Active; Activity [15]: Active; inhibition [16]: Active; inhibition [17]: Active; IC50 [2]: 0.04 µM

**Q.** Which results are given for N=C(NCCCNCCCCN(CCCNC(=N)Nc1ccc2ccccc2c1)C(=N)Nc1ccc2ccccc2c1)Nc1ccc2ccccc2c1?
**A.** inhibition [1]: Active; Activity [13]: inactive

**Q.** Which CC50 (MDA-MB-231) does the source give for N=C(NCCCCNCCCNC(=N)Nc1cccc2ccccc12)Nc1cccc2ccccc12 here?
**A.** Its CC50 is 120 µM.

**Q.** And the IC50 [2]?
**A.** Its IC50 is 0.22 µM.

**Q.** For N=C(NCCCCNCCCNC(=N)Nc1ccc2ccccc2c1)Nc1ccc2ccccc2c1, which Activity [13] is on record?
**A.** The Activity was “inactive”.

**Q.** With N=C(NCCCNCCCCNCCCNC(=N)Nc1ccc2ccccc2c1)Nc1ccc2ccccc2c1 as the molecule, how does the CC50 (MDA-MB-231) read?
**A.** The CC50 was 17 µM.

**Q.** And the inhibition [1]?
**A.** Its inhibition is “Active”.

**Q.** And the Activity [13]?
**A.** Its Activity is “inactive”.

**Q.** What about the IC50 [2] of the same molecule?
**A.** The IC50 was 0.11 µM.

**Q.** With NC(=NCCCCNCCCN=C(N)Nc1ccc2ccccc2c1)Nc1ccc2ccccc2c1 as the molecule, how does the CC50 (MDA-MB-231) read?
**A.** The CC50 was 76 µM.

**Q.** And the IC50 [2]?
**A.** Its IC50 is 0.062 µM.

**Q.** With N=C(NCCCN(CCCCN(CCCNC(=N)Nc1cccc2ccccc12)C(=N)Nc1cccc2ccccc12)C(=N)Nc1cccc2ccccc12)Nc1cccc2ccccc12 as the molecule, how does the CC50 (MDA-MB-231) read?
**A.** The CC50 was 7.3 µM.

**Q.** And the IC50 [2]?
**A.** The IC50 was 0.38 µM.

**Q.** Which results are given for N=C(NCCCN(CCCCN(CCCNC(=N)Nc1ccc2ccccc2c1)C(=N)Nc1ccc2ccccc2c1)C(=N)Nc1ccc2ccccc2c1)Nc1ccc2ccccc2c1?
**A.** CC50 (MDA-MB-231): 20 µM; IC50 [2]: 0.3 µM

**Q.** With N=C(Nc1ccccc1)N(CCCCN(CCCN=C(N)Nc1ccccc1)C(N)=Nc1ccccc1)CCCNC(N)=Nc1ccccc1 as the molecule, how does the CC50 (MDA-MB-231) read?
**A.** The CC50 was greater than 100 µM.

**Q.** What about the IC50 [2] of the same molecule?
**A.** Its IC50 is 0.51 µM.

**Q.** Which CC50 (MDA-MB-231) does the source give for NC(=NCCCNCCCCN(CCCN=C(N)Nc1ccc2ccccc2c1)C(N)=Nc1ccc2ccccc2c1)Nc1ccc2ccccc2c1 here?
**A.** Its CC50 is 15 µM.

**Q.** What about the IC50 [2] of the same molecule?
**A.** The IC50 was 0.093 µM.

**Q.** Which results are given for NCCCNCCCCNCCCN?
**A.** inhibition [7]: inactive; inhibition [8]: inactive; inhibition [9]: inactive; inhibition [14]: inactive; inhibition [16]: inactive; inhibition [17]: inactive
